Experimental data reported in ChEMBL document CHEMBL1149892, “Structure-antifungal activity relationship of His-Phe-Arg-Trp-Gly-Lys-Pro-Val-NH2 and analogues” (2008).

Assays:
Type in all cases: functional
Candida albicans [1] = assay: Antifungal activity against Candida albicans 10231 at 100 uM after 24hrs relative to amphotericin B
In short: (§1)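 Broth microdilution in RPMI-1640. Peptides come from DMSO stocks, final DMSO ≤2%, at final 200 and 100 μM. Inoculum is 1–5 × 10^3 CFU/mL from strains grown 24 h at 35 °C on Sabouraud-chloramphenicol agar. […] Growth control carries matched DMSO; amphotericin B defines 100% inhibition. Run in duplicate.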

Candida tropicalis [2] = assay: Antifungal activity against Candida tropicalis C 131 at 200 uM after 24 hrs relative to amphotericin B; in short: as §1
Candida tropicalis [3] = assay: Antifungal activity against Candida tropicalis C 131 at 100 uM after 24 hrs relative to amphotericin B; in short: as §1
Cryptococcus neoformans [4] = assay: Antifungal activity against Cryptococcus neoformans ATCC 32264 at 25 uM after 48 hrs relative to amphotericin B; details: ATCC 32264, 48 h
In short: (§2)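 Microplate assay in RPMI-1640 with DMSO-dissolved peptide, final DMSO ≤2%. Inoculum is 1–5 × 10^3 CFU/mL from slants grown 24 h at 35 °C. Plates are held 48 h at 35 °C in a moist, dark chamber and read at OD405. Inhibition is taken against a DMSO-matched growth control after sterility-well subtraction; amphotericin B is set as 100%. Duplicate determinations.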

Cryptococcus neoformans [5] = assay: Antifungal activity against Cryptococcus neoformans ATCC 32264 at 12.5 uM after 48 hrs relative to amphotericin B; details: ATCC 32264, 48 h; in short: as §2
Cryptococcus neoformans [6] = assay: Antifungal activity against Cryptococcus neoformans ATCC 32264 at 6.25 uM after 48 hrs relative to amphotericin B; details: ATCC 32264, 48 h; in short: as §2
Cryptococcus neoformans [7] = assay: Antifungal activity against Cryptococcus neoformans ATCC 32264 at 3.25 uM after 48 hrs relative to amphotericin B; details: ATCC 32264, 48 h; in short: as §2
Cryptococcus neoformans [8] = assay: Antifungal activity against Cryptococcus neoformans ATCC 32264 at 1.62 uM after 48 hrs relative to amphotericin B; details: ATCC 32264, 48 h; in short: as §2
Cryptococcus neoformans [9] = assay: Antifungal activity against Cryptococcus neoformans ATCC 32264 at 0.81uM after 48 hrs relative to amphotericin B; details: ATCC 32264, 48 h; in short: as §2
Cryptococcus neoformans [10] = assay: Antifungal activity against Cryptococcus neoformans ATCC 32264 at 0.40 uM after 48 hrs relative to amphotericin B; details: ATCC 32264, 48 h; in short: as §2
Cryptococcus neoformans [11] = assay: Antifungal activity against Cryptococcus neoformans ATCC 32264 at 200 uM after 48 hrs relative to amphotericin B; details: ATCC 32264, 48 h; in short: as §2
Cryptococcus neoformans [12] = assay: Antifungal activity against Cryptococcus neoformans ATCC 32264 at 100 uM after 48 hrs relative to amphotericin B; details: ATCC 32264, 48 h; in short: as §2
Candida albicans [13] = assay: Antifungal activity against Candida albicans 10231 at 200 uM after 24 hrs relative to amphotericin B; in short: as §1
Cryptococcus neoformans [14] = assay: Antifungal activity against Cryptococcus neoformans ATCC 32264 at 50 uM after 48 hrs relative to amphotericin B; details: ATCC 32264, 48 h; in short: as §2

## H-HFKWGKFV-NH2
Candida albicans [1]
  inhibition at 100 µM: 0%
Candida tropicalis [2]
  inhibition at 200 µM: 22%
Candida tropicalis [3]
  inhibition at 100 µM: 0%
Cryptococcus neoformans [4]
  inhibition at 25 µM: 0%
Cryptococcus neoformans [5]
  inhibition at 12.5 µM: 0%
Cryptococcus neoformans [6]
  inhibition at 6.25 µM: 0%
Cryptococcus neoformans [7]
  inhibition at 3.25 µM: 0%
Cryptococcus neoformans [8]
  inhibition at 1.62 µM: 0%
Cryptococcus neoformans [9]
  inhibition at 0.81 µM: 0%
Cryptococcus neoformans [10]
  inhibition at 0.4 µM: 0%
Cryptococcus neoformans [11]
  inhibition at 200 µM: 97%
Cryptococcus neoformans [12]
  inhibition at 100 µM: 38%
Candida albicans [13]
  inhibition at 200 µM: 72%

## H-HYKWGKYV-NH2
Candida albicans [1]
  inhibition at 100 µM: 0%
Candida tropicalis [2]
  inhibition at 200 µM: 3%
Candida tropicalis [3]
  inhibition at 100 µM: 0%
Cryptococcus neoformans [14]
  inhibition at 50 µM: 39%
Cryptococcus neoformans [4]
  inhibition at 25 µM: 22%
Cryptococcus neoformans [5]
  inhibition at 12.5 µM: 19%
Cryptococcus neoformans [6]
  inhibition at 6.25 µM: 10%
Cryptococcus neoformans [11]
  inhibition at 200 µM: 63%
Cryptococcus neoformans [12]
  inhibition at 100 µM: 42%
Candida albicans [13]
  inhibition at 200 µM: 0%

## H-HFRWGKYV-NH2
Candida albicans [1]
  inhibition at 100 µM: 0%
Candida tropicalis [2]
  inhibition at 200 µM: 21%
Candida tropicalis [3]
  inhibition at 100 µM: 0%
Cryptococcus neoformans [14]
  inhibition at 50 µM: 56%
Cryptococcus neoformans [4]
  inhibition at 25 µM: 41%
Cryptococcus neoformans [5]
  inhibition at 12.5 µM: 28%
Cryptococcus neoformans [6]
  inhibition at 6.25 µM: 24%
Cryptococcus neoformans [7]
  inhibition at 3.25 µM: 10%
Cryptococcus neoformans [8]
  inhibition at 1.62 µM: 6%
Cryptococcus neoformans [9]
  inhibition at 0.81 µM: 0%
Cryptococcus neoformans [10]
  inhibition at 0.4 µM: 0%
Cryptococcus neoformans [11]
  inhibition at 200 µM: 99%
Cryptococcus neoformans [12]
  inhibition at 100 µM: 58%
Candida albicans [13]
  inhibition at 200 µM: 43%

## H-HFKWGKYV-NH2
Candida albicans [1]
  inhibition at 100 µM: 0%
Candida tropicalis [2]
  inhibition at 200 µM: 0%
Candida tropicalis [3]
  inhibition at 100 µM: 0%
Cryptococcus neoformans [14]
  inhibition at 50 µM: 50%
Cryptococcus neoformans [4]
  inhibition at 25 µM: 49%
Cryptococcus neoformans [5]
  inhibition at 12.5 µM: 40%
Cryptococcus neoformans [6]
  inhibition at 6.25 µM: 31%
Cryptococcus neoformans [7]
  inhibition at 3.25 µM: 36%
Cryptococcus neoformans [8]
  inhibition at 1.62 µM: 33%
Cryptococcus neoformans [9]
  inhibition at 0.81 µM: 31%
Cryptococcus neoformans [10]
  inhibition at 0.4 µM: 26%
Cryptococcus neoformans [11]
  inhibition at 200 µM: 83%
Cryptococcus neoformans [12]
  inhibition at 100 µM: 50%
Candida albicans [13]
  inhibition at 200 µM: 15%

## H-HYRWGKFV-NH2
Candida albicans [1]
  inhibition at 100 µM: 0%
Candida tropicalis [2]
  inhibition at 200 µM: 1%
Candida tropicalis [3]
  inhibition at 100 µM: 0%
Cryptococcus neoformans [14]
  inhibition at 50 µM: 37%
Cryptococcus neoformans [4]
  inhibition at 25 µM: 24%
Cryptococcus neoformans [5]
  inhibition at 12.5 µM: 21%
Cryptococcus neoformans [6]
  inhibition at 6.25 µM: 16%
Cryptococcus neoformans [7]
  inhibition at 3.25 µM: 16%
Cryptococcus neoformans [8]
  inhibition at 1.62 µM: 5%
Cryptococcus neoformans [9]
  inhibition at 0.81 µM: 0%
Cryptococcus neoformans [10]
  inhibition at 0.4 µM: 0%
Cryptococcus neoformans [11]
  inhibition at 200 µM: 35%
Cryptococcus neoformans [12]
  inhibition at 100 µM: 21%
Candida albicans [13]
  inhibition at 200 µM: 10%

## H-HFRWGRFV-NH2
Candida albicans [1]
  inhibition at 100 µM: 1%
Candida tropicalis [2]
  inhibition at 200 µM: 64%
Candida tropicalis [3]
  inhibition at 100 µM: 1%
Cryptococcus neoformans [14]
  inhibition at 50 µM: 67%
Cryptococcus neoformans [4]
  inhibition at 25 µM: 26%
Cryptococcus neoformans [5]
  inhibition at 12.5 µM: 26%
Cryptococcus neoformans [6]
  inhibition at 6.25 µM: 18%
Cryptococcus neoformans [7]
  inhibition at 3.25 µM: 12%
Cryptococcus neoformans [8]
  inhibition at 1.62 µM: 11%
Cryptococcus neoformans [9]
  inhibition at 0.81 µM: 10%
Cryptococcus neoformans [10]
  inhibition at 0.4 µM: 7%
Cryptococcus neoformans [11]
  inhibition at 200 µM: 94%
Cryptococcus neoformans [12]
  inhibition at 100 µM: 72%
Candida albicans [13]
  inhibition at 200 µM: 80%

## H-HYKWGRFV-NH2
Candida albicans [1]
  inhibition at 100 µM: 0%
Candida tropicalis [2]
  inhibition at 200 µM: 23%
Candida tropicalis [3]
  inhibition at 100 µM: 0%
Cryptococcus neoformans [6]
  inhibition at 6.25 µM: 19%
Cryptococcus neoformans [7]
  inhibition at 3.25 µM: 17%
Cryptococcus neoformans [8]
  inhibition at 1.62 µM: 21%
Cryptococcus neoformans [9]
  inhibition at 0.81 µM: 2%
Cryptococcus neoformans [10]
  inhibition at 0.4 µM: 0%
Cryptococcus neoformans [11]
  inhibition at 200 µM: 89%
Cryptococcus neoformans [12]
  inhibition at 100 µM: 47%
Candida albicans [13]
  inhibition at 200 µM: 11%

## H-HFRWGKPV-NH2
Candida albicans [1]
  inhibition at 100 µM: 0%
Candida tropicalis [2]
  inhibition at 200 µM: 0%
Candida tropicalis [3]
  inhibition at 100 µM: 0%
Cryptococcus neoformans [14]
  inhibition at 50 µM: 0%
Cryptococcus neoformans [4]
  inhibition at 25 µM: 0%
Cryptococcus neoformans [5]
  inhibition at 12.5 µM: 0%
Cryptococcus neoformans [6]
  inhibition at 6.25 µM: 0%
Cryptococcus neoformans [7]
  inhibition at 3.25 µM: 0%
Cryptococcus neoformans [8]
  inhibition at 1.62 µM: 0%
Cryptococcus neoformans [9]
  inhibition at 0.81 µM: 0%
Cryptococcus neoformans [10]
  inhibition at 0.4 µM: 0%
Cryptococcus neoformans [11]
  inhibition at 200 µM: 24%
Cryptococcus neoformans [12]
  inhibition at 100 µM: 9%
Candida albicans [13]
  inhibition at 200 µM: 0%

## H-HYKWGKFV-NH2
Candida albicans [1]
  inhibition at 100 µM: 0%
Candida tropicalis [2]
  inhibition at 200 µM: 1%
Candida tropicalis [3]
  inhibition at 100 µM: 0%
Cryptococcus neoformans [14]
  inhibition at 50 µM: 43%
Cryptococcus neoformans [4]
  inhibition at 25 µM: 38%
Cryptococcus neoformans [5]
  inhibition at 12.5 µM: 34%
Cryptococcus neoformans [6]
  inhibition at 6.25 µM: 0%
Cryptococcus neoformans [7]
  inhibition at 3.25 µM: 0%
Cryptococcus neoformans [8]
  inhibition at 1.62 µM: 0%
Cryptococcus neoformans [9]
  inhibition at 0.81 µM: 0%
Cryptococcus neoformans [10]
  inhibition at 0.4 µM: 0%
Cryptococcus neoformans [11]
  inhibition at 200 µM: 41%
Cryptococcus neoformans [12]
  inhibition at 100 µM: 25%
Candida albicans [13]
  inhibition at 200 µM: 0%

## H-HFRWGKFV-NH2
Candida albicans [1]
  inhibition at 100 µM: 5%
Candida tropicalis [2]
  inhibition at 200 µM: 19%
Candida tropicalis [3]
  inhibition at 100 µM: 9%
Cryptococcus neoformans [14]
  inhibition at 50 µM: 15%
Cryptococcus neoformans [4]
  inhibition at 25 µM: 2%
Cryptococcus neoformans [5]
  inhibition at 12.5 µM: 0%
Cryptococcus neoformans [6]
  inhibition at 6.25 µM: 0%
Cryptococcus neoformans [7]
  inhibition at 3.25 µM: 0%
Cryptococcus neoformans [8]
  inhibition at 1.62 µM: 0%
Cryptococcus neoformans [9]
  inhibition at 0.81 µM: 0%
Cryptococcus neoformans [10]
  inhibition at 0.4 µM: 0%
Cryptococcus neoformans [11]
  inhibition at 200 µM: 77%
Cryptococcus neoformans [12]
  inhibition at 100 µM: 15%
Candida albicans [13]
  inhibition at 200 µM: 61%
